Key:
KB [1] = experiment: Dark toxicity against human KB cells assessed as cell survival at 100 uM after 24 hrs by MTT assay; type: cell-based
MCF7 = experiment: Phototoxicity in human MCF7 cells assessed as reduction in cell viability preincubated for 4 hrs followed by irradiation with blue light at 2.5 J/cm2 and subsequent incubation for 18 hrs measured after 24 hrs post treatment by MTT assay; type: functional; details: for CC50: MCF7, light or radiation study, read-out: LD50 (the source's name)
How it was run: (§1)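 Cells seeded ~5 × 10^4 per well, grown 48 h, washed with PBS, then 4 h with compound (five concentrations within 1–100 μM, triplicate, three untreated control wells per plate). Irradiated with blue light, peak ~420 nm, 2.5 J/cm². Medium replaced, cells kept a further 18 h. MTT read at A570 24 h after treatment; survival expressed as percentage of control. LD50 taken from two sets of experiments.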

KB [2] = experiment: Dark toxicity against human KB cells at 200 uM preincubated for 4 hrs followed by compound washout measured after 24 hrs by MTT assay; type: cell-based
How it was run: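 Dark toxicity in KB cells: 200 μM compound for 4 h with no light, removed, cells kept 24 h. Viability by MTT (2 h, A570 after DMSO solubilisation), given as % of untreated controls. Triplicate.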

KB [3] = experiment: Phototoxicity in human KB cells assessed as reduction in cell viability preincubated for 4 hrs followed by irradiation with blue light at 2.5 J/cm2 and subsequent incubation for 18 hrs measured after 24 hrs post treatment by MTT assay; type: functional; details: for CC50: light or radiation study, read-out: LD50 (the source's name); how it was run: as §1
MCF7R = experiment: Phototoxicity in human doxorubicin resistant MCF7/R cells assessed as reduction in cell viability preincubated for 4 hrs followed by irradiation with blue light at 2.5 J/cm2 and subsequent incubation for 18 hrs measured after 24 hrs post treatment by MTT assay; type: functional; details: for CC50: light or radiation study, read-out: LD50 (the source's name); how it was run: as §1
[4] = Drug metabolism in human doxorubicin resistant MCF7/R cells assessed as formation of protoporphyrin 9 at 1 to 100 uM after 6 hrs by fluorescence spectrometer; type: ADME, cell-based; details: mcf7r
How it was run: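 Cells seeded ~5 × 10^4 per well and grown 48 h, washed with PBS. Then 6 h at 37 °C with 1–100 μM prodrug in serum-free medium. PpIX fluorescence read with excitation 405 nm and emission 635 nm (scan 600–750 nm, 515 nm long-pass filter). Values are mean intensity in arbitrary units after subtracting no-prodrug control wells. Triplicate.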

[5] = Drug metabolism in human MCF7 cells assessed as formation of protoporphyrin 9 preincubated for 2 hrs followed by compound washout measured after 24 hrs by HPLC-based fluorescence analysis; type: ADME, cell-based; details: mcf7, 24 h
How it was run: (§2)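 Cells given ALA or conjugate for 2 h at 37 °C, then fresh medium without compound. At 24 h, lysed in CelLytic (15 min, room temperature), scraped and spun 1800g for 10 min. Supernatant PpIX read by fluorescence at 405/635 nm and normalised per mg protein (BCA). Untreated blanks subtracted.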

[6] = Drug metabolism in human doxorubicin resistant MCF7/R cells assessed as formation of protoporphyrin 9 at 100 uM after 6 hrs by fluorescence spectrometer; type: ADME, cell-based; details: mcf7r
How it was run: (§3)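 MCF-7R monolayers exposed 6 h at 37 °C to ALA, conjugates or ALA hexyl/octyl esters at 1–100 μM in serum-free medium. PpIX emission at 635 nm (405 nm excitation; spectra 600–750 nm) read in wells. Untreated controls subtracted; mean of triplicates in arbitrary units.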

[7] = Drug metabolism in human doxorubicin resistant MCF7/R cells assessed as formation of protoporphyrin 9 at 50 uM after 6 hrs by fluorescence spectrometer; type: ADME, cell-based; details: mcf7r
How it was run: (§4)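 MCF-7 or MCF-7R cells incubated 6 h at 37 °C with 50 μM conjugate, or with 50 μM ALA and HPO as a 1:1 mixture, in serum-free medium. PpIX fluorescence read in wells at 405/635 nm, untreated-well values subtracted, triplicate.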

[8] = Drug metabolism in human MCF7 cells assessed as formation of protoporphyrin 9 at 50 uM after 6 hrs by fluorescence spectrometer; type: ADME, cell-based; details: mcf7, 6 h; how it was run: as §4
[9] = Drug metabolism in human KB cells assessed as formation of protoporphyrin 9 at 100 uM after 6 to 24 hrs by fluorescence spectrometer; type: ADME, cell-based
How it was run: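 Time course in KB cells at 37 °C after 100 μM conjugate, ALA, or 1:1 ALA + HPO mixture in serum-free medium. Well PpIX fluorescence read at 405 nm excitation / 635 nm emission, control autofluorescence subtracted, triplicate means.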

[10] = Drug metabolism in human doxorubicin resistant MCF7/R cells assessed as formation of protoporphyrin 9 preincubated for 2 hrs followed by compound washout measured after 24 hrs by HPLC-based fluorescence analysis; type: ADME, cell-based; details: mcf7r; how it was run: as §2
[11] = Drug metabolism in human KB cells assessed as protoporphyrin 9 formation at 500 uM preincubated for 1 hr at 4 degC followed by compound washout and subsequent incubation for 4 hrs at 37 degC by fluorescence spectrometer; type: ADME, cell-based
How it was run: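 KB cells exposed 1 h to 500 μM prodrug in clear medium at either 4 °C or 37 °C, plates foil-wrapped. Compound then removed, PBS rinse, fresh medium, both plates 4 h at 37 °C. PpIX read in wells at 405/635 nm after subtracting untreated wells.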

[12] = Drug metabolism in human doxorubicin resistant MCF7/R cells assessed as formation of protoporphyrin 9 after 6 hrs by fluorescence spectrometer; type: ADME, cell-based; details: mcf7r; how it was run: as §3
[13] = Drug metabolism in human KB cells assessed as formation of protoporphyrin 9 preincubated for 2 hrs followed by compound washout measured after 24 hrs by HPLC-based fluorescence analysis; type: ADME, cell-based; how it was run: as §2
[14] = Drug metabolism in human doxorubicin resistant MCF7/R cells assessed as formation of protoporphyrin 9 at 1 to 100 uM after 6 hrs by fluorescence spectrometer relative to ALA; type: ADME, cell-based; details: mcf7r; how it was run: as §3
[15] = Drug metabolism in human KB cells assessed as formation of protoporphyrin 9 at 50 uM after 24 hrs by fluorescence spectrometer relative to ALA; type: ADME, cell-based
How it was run: (§5)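 KB monolayers (48 h after seeding ~5×10^4/well) washed, then given prodrug or ALA at 50 μM in serum-free medium at 37 °C. PpIX fluorescence read in wells at 2, 4, 6 and 24 h, excitation 405 nm, emission 635 nm. Untreated wells subtracted for autofluorescence; mean intensity in arbitrary units, triplicate.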

KB [16] = experiment: Phototoxicity in human KB cells assessed as cell survival at 10 uM preincubated for 4 hrs followed by irradiation with blue light at 2.5 J/cm2 and subsequent incubation for 18 hrs measured after 24 hrs post treatment by MTT assay relative to control; type: functional; details: light or radiation study, read-out: Survival; how it was run: as §1
[17] = Drug metabolism in human KB cells assessed as formation of protoporphyrin 9 at 50 uM after 2 to 24 hrs by fluorescence spectrometer; type: ADME, cell-based; how it was run: as §5
[18] = Prodrug conversion in human KB cells assessed as accumulation of ALA at 100 uM after 2 hrs by HPLC-based fluorescence analysis relative to ALA; type: ADME, cell-based
How it was run: (§6)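 KB or MCF-7R cells incubated 2 h with 100 μM ALA or conjugate, then extracted with CelLytic. Lysate ALA derivatised with acetylacetone/ethanol/water (15/45/40) plus 10% formaldehyde at 100 °C for 10 min. Analysed by C18 HPLC with fluorescence detection (excitation 370 nm, emission 460 nm) against spiked-lysate calibration. Normalised per mg protein.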

[19] = Prodrug conversion in human doxorubicin resistant MCF7/R cells assessed as accumulation of ALA at 100 uM after 2 hrs by HPLC-based fluorescence analysis relative to ALA; type: ADME, cell-based; details: mcf7r; how it was run: as §6

## CNC(=O)c1c(O)c(=O)ccn1CCCCCCOC(=O)CCC(=O)CN.Cl
KB [1]
  Activity: Non-Toxic
MCF7
  Activity: Dose-dependent effect
  CC50: 113 µM
KB [2]
  Activity: Non-Toxic
KB [3]
  Activity: Dose-dependent effect
  CC50: 108 µM
MCF7R
  Activity: Dose-dependent effect
  CC50: 104 µM
[4]
  Drug metabolism: Metabolite_Notdetected

## CCc1c(O)c(=O)ccn1CCOC(=O)CCC(=O)CN.Cl
[5]
  Drug metabolism: Metabolite_Detected
KB [1]
  Activity: Non-Toxic
MCF7
  Activity: Dose-dependent effect
  CC50: 124 µM
KB [2]
  Activity: Non-Toxic
KB [3]
  Activity: Dose-dependent effect
  CC50: 115 µM
MCF7R
  Activity: Dose-dependent effect
  CC50: 122 µM
[6]
  Drug metabolism: Metabolite_Notdetected

## CCc1c(O)c(=O)ccn1CCCCCCOC(=O)CCC(=O)CN.Cl
[7]
  Drug metabolism: Metabolite_Detected
[5]
  Drug metabolism: Metabolite_Detected
KB [1]
  Activity: Non-Toxic
MCF7
  Activity: Dose-dependent effect
  CC50: 13.4 µM
[8]
  Drug metabolism: Metabolite_Detected
[9]
  Drug metabolism: Metabolite_Detected
[10]
  Drug metabolism: Metabolite_Detected
[11]
  Drug metabolism: Metabolite_Detected
[12]
  Drug metabolism: Dose-dependent effect
KB [2]
  Activity: Non-Toxic
KB [3]
  Activity: Dose-dependent effect
  CC50: 5.2 µM
[13]
  Drug metabolism: Metabolite_Detected
MCF7R
  Activity: Dose-dependent effect
  CC50: 8.1 µM
[4]
  Flu intensity: 2 to 25 a.u.
[14]
  fold change (FC): > 15

## CCc1c(O)c(=O)ccn1CCCCCCCCCCCCOC(=O)CCC(=O)CN.Cl
[7]
  Drug metabolism: Metabolite_Detected
[5]
  Drug metabolism: Metabolite_Detected
KB [1]
  Activity: Non-Toxic
MCF7
  Activity: Dose-dependent effect
  CC50: 12.9 µM
[8]
  Drug metabolism: Metabolite_Detected
[9]
  Drug metabolism: Metabolite_Detected
[10]
  Drug metabolism: Metabolite_Detected
[11]
  Drug metabolism: Metabolite_Detected
[15]
  fold change (FC): 9.2
[12]
  Drug metabolism: Dose-dependent effect
KB [2]
  Activity: Non-Toxic
KB [3]
  Activity: Dose-dependent effect
  CC50: 2.5 µM
KB [16]
  viability at 10 µM: < 6%
[13]
  Drug metabolism: Metabolite_Detected
[17]
  Drug metabolism: Metabolite_Detected
MCF7R
  Activity: Dose-dependent effect
  CC50: 5.5 µM
[4]
  Flu intensity: 2 to 25 a.u.

## CC(O)c1c(O)c(=O)ccn1CCCCCCOC(=O)CCC(=O)CN.Cl (configuration not stated)
KB [1]
  Activity: Non-Toxic
MCF7
  Activity: Dose-dependent effect
  CC50: 16.6 µM
[10]
  Drug metabolism: Metabolite_Detected
KB [2]
  Activity: Non-Toxic
KB [3]
  Activity: Dose-dependent effect
  CC50: 24.1 µM
[13]
  Drug metabolism: Metabolite_Detected
MCF7R
  Activity: Dose-dependent effect
  CC50: 8.4 µM
[14]
  fold change (FC): > 10

## CCc1c(O)c(=O)ccn1CCCCCCCCOC(=O)CCC(=O)CN.Cl.Cl
[7]
  Drug metabolism: Metabolite_Detected
[5]
  Drug metabolism: Metabolite_Detected
KB [1]
  Activity: Non-Toxic
[18]
  fold change (FC): 6
[19]
  fold change (FC): 6
MCF7
  Activity: Dose-dependent effect
  CC50: 10.9 µM
[8]
  Drug metabolism: Metabolite_Detected
[9]
  Drug metabolism: Metabolite_Detected
[10]
  Drug metabolism: Metabolite_Detected
[11]
  Drug metabolism: Metabolite_Detected
[15]
  fold change (FC): 8
[12]
  Drug metabolism: Dose-dependent effect
KB [2]
  Activity: Non-Toxic
KB [3]
  Activity: Dose-dependent effect
  CC50: 3.1 µM
KB [16]
  viability at 10 µM: < 6%
[13]
  Drug metabolism: Metabolite_Detected
[17]
  Drug metabolism: Metabolite_Detected
MCF7R
  Activity: Dose-dependent effect
  CC50: 4.2 µM
[4]
  Flu intensity: 2 to 25 a.u.

## CCc1c(O)c(=O)ccn1CCCCOC(=O)CCC(=O)CN.Cl
[5]
  Drug metabolism: Metabolite_Detected
KB [1]
  Activity: Non-Toxic
MCF7
  Activity: Dose-dependent effect
  CC50: 76.5 µM
[11]
  Drug metabolism: Metabolite_Detected
[12]
  Drug metabolism: Dose-dependent effect
KB [2]
  Activity: Non-Toxic
KB [3]
  Activity: Dose-dependent effect
  CC50: 65.1 µM
MCF7R
  Activity: Dose-dependent effect
  CC50: 61.2 µM
[4]
  Flu intensity: 2 to 25 a.u.
